The text below walks through data of ChEMBL document CHEMBL1127826, “Inhibitors of acyl-CoA:cholesterol acyltransferase (ACAT). 7. Development of a series of substituted N-phenyl-N'-[(1-phenylcyclopentyl)methyl]ureas with enhanced hypocholesterolemic activity” (J Med Chem, 1994).

The term logD denotes the decadic logarithm of the distribution of all forms, ionised or not, between an organic phase and buffer at a given pH. As usually defined, the IC50 is the midpoint of a concentration-inhibition curve. A high value points to weaker potency in that assay.

Series [1] can be described thus: Compound was evaluated for the distribution coefficient at pH 7.4. In kind it is physicochemical. Particulars: octanol/water, read-out: logD.
Series [2] concerns Rattus norvegicus. As to the kind of experiment: Compound was evaluated for the percentage change in total cholesterol in peanut oil (5.5%)-cholic acid (0.3%)-cholesterol (1.5%)-fed rats at 30 mg/kg. In kind it is functional.
In series [3] the target is T1, Acyl-CoA:cholesterol acyltransferase (Oryctolagus cuniculus, UniProt Q95214).
T1 sequence (Q95214 whole entry): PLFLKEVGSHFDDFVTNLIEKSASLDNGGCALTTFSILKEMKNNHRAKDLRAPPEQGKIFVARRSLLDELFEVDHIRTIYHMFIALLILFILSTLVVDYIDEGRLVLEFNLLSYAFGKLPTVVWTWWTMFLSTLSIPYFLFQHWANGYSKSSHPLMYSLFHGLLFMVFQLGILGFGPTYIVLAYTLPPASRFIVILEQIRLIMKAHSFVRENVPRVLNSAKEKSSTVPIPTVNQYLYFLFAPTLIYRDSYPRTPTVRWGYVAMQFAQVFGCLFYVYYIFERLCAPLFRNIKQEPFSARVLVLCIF
As to the kind of experiment: Tested for in vitro inhibition against Acyl coenzyme A:cholesterol acyltransferase of intestinal microsomes in cholesterol-fed rabbits. Also noted: species or system Microsome. The method in brief: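 Microsomes were prepared from intestine of cholesterol-fed rabbits. ACAT activity was measured using [1-14C]oleoyl-CoA as substrate. Each determination was run in triplicate.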

The species entered for series [4] is Rattus norvegicus. The series is described as follows: Percent change in total cholesterol in peanut oil (5.5%)-, cholic acid (0.3%)-, Cholesterol (1.5%)-fed rats after a single dose. The series is classed as functional. The method in brief: (§1)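 Male Sprague-Dawley rats (200-225 g), n=5-7/group, given a single oral dose at 4 p.m. as a suspension in 1.5% CMC/0.2% Tween-20 in water (50 mg/kg); controls received vehicle alone. The rats then had free access to chow with peanut oil, cholesterol and cholic acid. At 8 a.m. next day they were bled by cardiac puncture under ether, and serum total cholesterol was measured as % change versus controls (unpaired two-tailed t-test).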

Series [5] is filed under the species Rattus norvegicus. As to the kind of experiment: Percent change in total cholesterol in peanut oil (5.5%) - cholic acid (0.3%) - Cholesterol (1.5%) fed rats after a single dose. The series is classed as functional. The method in brief: as §1

As for `CC(C)c1cccc(C(C)C)c1NC(=O)NCC1(c2cccc(CN(C)C)c2)CCCC1.Cl`, the logD in series [1] is 4.87. Further, the “Delta TC” value in the series with Rattus norvegicus [2] is listed as -46%; in the series filed under Rattus norvegicus [4] it was -44%. In series [3], this compound displayed an IC50 of 0.067 µM.
`CC(C)c1cccc(C(C)C)c1NC(=O)NCC1(c2ccc(OCc3ccccc3)cc2)CCCC1` registered a concentration for half-maximal inhibition (IC50) in series [3] of 0.034 µM. In the series filed under Rattus norvegicus [4], the “Delta TC” value is on record as -33%.
`CC(C)c1cccc(C(C)C)c1NC(=O)NCC1(c2cccc(CC#N)c2)CCCC1`: the logD in series [1] came out at 3.61. This compound had an IC50 in series [3] of 0.024 µM. In addition, the “Delta TC” value in the series filed under Rattus norvegicus [4] was -31%.
Take `CC(C)c1cccc(C(C)C)c1NC(=O)NCC1(c2ccc([N+](=O)[O-])cc2)CCCC1`: the concentration for half-maximal inhibition (IC50) in series [3] worked out at 0.131 µM.
Take `CC(C)c1cccc(C(C)C)c1NC(=O)NCC1(c2ccc(CO)cc2)CCCC1`: the “Delta TC” value in the series listed under Rattus norvegicus [4] is reported as 19%.
Take `CC(C)c1cccc(C(C)C)c1NC(=O)NCC1(c2ccc(C(F)(F)F)cc2)CCCC1`: the “Delta TC” value in the series listed under Rattus norvegicus [5] is recorded as -39%. Besides, the IC50 in series [3] stood at 0.066 µM.
As for `CC(=O)OCCN(CCOC(C)=O)Cc1cccc(C2(CNC(=O)Nc3c(C(C)C)cccc3C(C)C)CCCC2)c1`, the logD in series [1] was 4.55. Further, the “Delta TC” value in the series on Rattus norvegicus [2] is recorded as -71%; in the series listed under Rattus norvegicus [4], -35%. This compound also showed an IC50 in series [3] of 0.033 µM.
In the case of `CC(C)c1cccc(C(C)C)c1NC(=O)NCC1(c2ccc(Cl)cc2)CCCC1`, the “Delta TC” value in the series listed under Rattus norvegicus [5] was -64%. Moreover, in series [3], half-maximal inhibition (IC50) was put at 0.032 µM.
The corresponding values for `Cc1cccc(C2(CNC(=O)Nc3c(C(C)C)cccc3C(C)C)CCCC2)c1` are -52% and 0.015 µM.
Take `CC(C)c1cccc(C(C)C)c1NC(=O)NCC1(c2cccc(CN(CCO)CCO)c2)CCCC1`: the logD in series [1] came out at 3.55. Besides, the “Delta TC” value is on record as -63% with Rattus norvegicus [2] and -33% in the series listed under Rattus norvegicus [4].
`CC(C)c1cccc(C(C)C)c1NC(=O)NCC1(c2cccc(CN)c2)CCCC1`: the logD in series [1] came to 3.64. In series [3], this compound returned an IC50 of 0.44 µM. Further, in the series listed under Rattus norvegicus [4], the “Delta TC” value is on record as -49%.
With `Cc1ccc(C)c(C2(CNC(=O)Nc3c(C(C)C)cccc3C(C)C)CCCC2)c1`, the “Delta TC” value in the series filed under Rattus norvegicus [5] is -48%. Besides, in series [3], the IC50 worked out at 0.039 µM.
In series [3], `CC(C)c1cccc(C(C)C)c1NC(=O)NCC1(c2cccc(N)c2)CCCC1` gave a concentration for half-maximal inhibition (IC50) of 0.021 µM. In addition, in the series filed under Rattus norvegicus [4], the “Delta TC” value is on record as -75%.
In the case of `CC(C)c1cccc(C(C)C)c1NC(=O)NCC1(c2ccc(C(C)(C)C)cc2)CCCC1`, the “Delta TC” value in the series listed under Rattus norvegicus [5] is on record as -48%. Also, 0.063 µM corresponded to half-maximal inhibition in series [3] (IC50).
For the compound `CC(C)c1cccc(C(C)C)c1NC(=O)NCC1(c2ccc(Br)cc2)CCCC1`, the “Delta TC” value in the series listed under Rattus norvegicus [5] is on record as -59%. The IC50 in series [3] turned out to be 0.029 µM.
The compound `CC(C)c1cccc(C(C)C)c1NC(=O)NCC1(c2cccc(N(C)C)c2)CCCC1` came in with a half-maximal inhibitory concentration (IC50) in series [3] of 0.033 µM. Also, the “Delta TC” value in the series filed under Rattus norvegicus [4] is -63%.
On the same counts, the results for `COc1ccc(C2(CNC(=O)Nc3c(C(C)C)cccc3C(C)C)CCCC2)cc1` are 0.031 µM and -41%.
As for `Cc1ccccc1C1(CNC(=O)Nc2c(C(C)C)cccc2C(C)C)CCCC1`, the “Delta TC” value in the series listed under Rattus norvegicus [5] is reported as -73%. Moreover, in series [3], the concentration for half-maximal inhibition (IC50) turned out to be 0.017 µM.
`CC(C)c1cccc(C(C)C)c1NC(=O)NCC1(c2ccc(N(C)C)cc2C(F)(F)F)CCCC1` returned a half-inhibitory concentration (IC50) in series [3] of 0.05 µM.
Consider `CC(C)c1ccc(C2(CNC(=O)Nc3c(C(C)C)cccc3C(C)C)CCCC2)cc1`, for which the “Delta TC” value in the series filed under Rattus norvegicus [5] is on record as -63%. This compound had a concentration for half-maximal inhibition (IC50) in series [3] of 0.048 µM.
Take `CC(C)c1cccc(C(C)C)c1NC(=O)NCC1(c2cc(C(F)(F)F)cc(C(F)(F)F)c2)CCCC1`: the “Delta TC” value in the series listed under Rattus norvegicus [5] is reported as -32%. This compound also had an IC50 in series [3] of 0.057 µM.
Regarding `CC(C)c1cccc(C(C)C)c1NC(=O)NCC1(c2cccc(CBr)c2)CCCC1`, the logD in series [1] was 5.23. Besides, the “Delta TC” value in the series listed under Rattus norvegicus [5] is listed as -26%. The same compound showed a 50% inhibitory concentration (IC50) in series [3] of 0.044 µM.
For the compound `CC(C)c1cccc(C(C)C)c1NC(=O)NCC1(c2ccc(CC(C)(C)C)cc2)CCCC1`, the “Delta TC” value in the series filed under Rattus norvegicus [5] is listed as -53%. The IC50 in series [3] amounted to 0.159 µM.
The compound `CC(C)c1cccc(C(C)C)c1NC(=O)NCC1(c2ccc(N(CCO)CCO)cc2)CCCC1` gave an IC50 in series [3] of 0.021 µM. The “Delta TC” value in the series listed under Rattus norvegicus [4] was -50%.
In the case of `Cc1ccc(C2(CNC(=O)Nc3c(C(C)C)cccc3C(C)C)CCCC2)cc1`, the “Delta TC” value in the series filed under Rattus norvegicus [5] is listed as -70%. The compound further registered a concentration for half-maximal inhibition (IC50) in series [3] of 0.025 µM.
Take `Cc1cc(C)c(C2(CNC(=O)Nc3c(C(C)C)cccc3C(C)C)CCCC2)c(C)c1`: in the series listed under Rattus norvegicus [5], the “Delta TC” value was -24%. In addition, the half-inhibitory concentration (IC50) in series [3] was 0.056 µM.
`CC(C)c1cccc(C(C)C)c1NC(=O)NCC1(c2cccc(OCc3ccccc3)c2)CCCC1`: half-maximal inhibition in series [3] (IC50) was put at 0.03 µM. For the same compound, the “Delta TC” value in the series filed under Rattus norvegicus [4] is reported as -73%.
As for `CC(C)c1cccc(C(C)C)c1NC(=O)NCC1(c2ccccc2C(F)(F)F)CCCC1`, in the series filed under Rattus norvegicus [5], the “Delta TC” value is -50%. Also, in series [3], the IC50 worked out at 0.018 µM.
The corresponding values for `Cc1ccc(C2(CNC(=O)Nc3c(C(C)C)cccc3C(C)C)CCCC2)c(C)c1` are -50% and 0.05 µM.
In turn, `CC(C)c1cccc(C(C)C)c1NC(=O)NCC1(c2ccccc2[N+](=O)[O-])CCCC1` showed an IC50 in series [3] of 0.027 µM. For the same compound, the “Delta TC” value in the series filed under Rattus norvegicus [4] is on record as -45%.
On the same counts, the results for `COC(=O)c1cccc(C2(CNC(=O)Nc3c(C(C)C)cccc3C(C)C)CCCC2)c1` are 0.034 µM and -51%.
On the same counts, the results for `CC(C)c1cccc(C(C)C)c1NC(=O)NCC1(c2ccc(C(=O)O)cc2)CCCC1` are 3.1 µM and -8%.
With `CC(C)c1cccc(C(C)C)c1NC(=O)NCC1(c2cccc(C(F)(F)F)c2)CCCC1`, the “Delta TC” value in the series filed under Rattus norvegicus [5] is given as -45%. In series [3], this compound returned a 50% inhibitory concentration (IC50) of 0.027 µM.
`CC(C)c1cccc(C(C)C)c1NC(=O)NCC1(c2cccc(CO)c2)CCCC1`: the IC50 in series [3] stood at 0.015 µM. Also, the “Delta TC” value in the series listed under Rattus norvegicus [4] is listed as -40%.
`CC(C)c1cccc(C(C)C)c1NC(=O)NCC1(c2ccc(O)cc2)CCCC1` showed an IC50 in series [3] of 0.042 µM. In the series listed under Rattus norvegicus [4], the “Delta TC” value is on record as -31%.
Consider `CC(C)c1cccc(C(C)C)c1NC(=O)NCC1(c2ccc(NCCO)cc2)CCCC1`, for which the IC50 in series [3] was 0.025 µM. For the same compound, the “Delta TC” value in the series listed under Rattus norvegicus [4] is -63%.
On the same counts, the results for `COc1cccc(C2(CNC(=O)Nc3c(C(C)C)cccc3C(C)C)CCCC2)c1` are 0.013 µM and -42%.
On the same counts, the results for `CC(C)c1cccc(C(C)C)c1NC(=O)NCC1(c2cccc([N+](=O)[O-])c2)CCCC1` are 0.051 µM and -51%.
`CC(C)c1cccc(C(C)C)c1NC(=O)NCC1(c2ccccc2N)CCCC1` gave an IC50 in series [3] of 0.14 µM. Further, the “Delta TC” value in the series filed under Rattus norvegicus [4] is listed as -58%.
For the compound `CC(C)c1cccc(C(C)C)c1NC(=O)NCC1(c2cccc(C(=O)O)c2)CCCC1`, the IC50 in series [3] came out at 0.62 µM. Besides, in the series filed under Rattus norvegicus [4], the “Delta TC” value is -40%.
On the same counts, the results for `CC(C)c1cccc(C(C)C)c1NC(=O)NCC1(c2ccc(N)cc2)CCCC1` are 0.029 µM and -76%.
As to `CC(C)c1cccc(C(C)C)c1NC(=O)NCC1(c2ccc(F)cc2)CCCC1`, the “Delta TC” value in the series filed under Rattus norvegicus [5] is -57%. Also, the IC50 in series [3] was found to be 0.023 µM.
`COc1ccccc1C1(CNC(=O)Nc2c(C(C)C)cccc2C(C)C)CCCC1` gave an IC50 in series [3] of 0.023 µM. For the same compound, in the series filed under Rattus norvegicus [4], the “Delta TC” value was -53%.
On the same counts, the results for `COC(=O)c1ccc(C2(CNC(=O)Nc3c(C(C)C)cccc3C(C)C)CCCC2)cc1` are 0.36 µM and -3%.
